Screening results from PubChem.
Compounds with a hit are over-represented: about 2.8% of the library has one in this group of screens.
NPY-Y1 PAM-ag: potentiators or agonists of human neuropeptide Y receptor Y1. P25929. NPY-Y1 expressing cells, potentiator/agonist activation. activation, % at 3.6 µM. actives 0.37% (n = 220,000). AID 1304; in the data active = activation above about 33%, passing the limit was not always enough;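 also: cells stimulated with NPY at EC10 then isoproterenol at EC100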
NPY Y2 blocker: antagonists of human neuropeptide Y receptor Y2. actives 0.99% (n = 140,000). NPY-Y2 expressing cells, antagonist mode. AID 793. inhibition, % at 2.7 µM; in the data active = inhibition above about 17%
NPY-Y1 antag: antagonists of human neuropeptide Y receptor Y1. P25929. HEK293-CNG Y1 cells, membrane potential fluorescence; NPY at EC95, then isoproterenol. inhibition, % at 3.6 µM. actives 1% (n = 200,000). AID 1040;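 active = inhibition above the campaign mean inhibition of all tested compounds plus 3 SD, cut at about 20% in these data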
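Assay system: HEK293 Y1/CNG channel cell line; Doses: single compound dose of 3.6 µM, 0.4% DMSO; Timing: dye 3 h, compound 60 min room temperature, stimulation 45 min; Technique: Membrane-potential fluorescent dye readout; Measure: % inhibition of NPY effect.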
PGE2 EP2 inh: inhibitors of human EP2 prostaglandin E2 receptor; P43116; C6 glioma cells expressing human EP2, cAMP TR-FRET; cells stimulated with saturating PGE2; inhibition, % at 25 µM; actives 0.52% (n = 260,000);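 active = percent inhibition above 40 after rounding to a whole number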;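 also: rat C6 glioma host cells with rolipram phosphodiesterase inhibitor present; the protocol text gives 20 µM as final concentration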
Target sequence (P43116 whole entry, looked up): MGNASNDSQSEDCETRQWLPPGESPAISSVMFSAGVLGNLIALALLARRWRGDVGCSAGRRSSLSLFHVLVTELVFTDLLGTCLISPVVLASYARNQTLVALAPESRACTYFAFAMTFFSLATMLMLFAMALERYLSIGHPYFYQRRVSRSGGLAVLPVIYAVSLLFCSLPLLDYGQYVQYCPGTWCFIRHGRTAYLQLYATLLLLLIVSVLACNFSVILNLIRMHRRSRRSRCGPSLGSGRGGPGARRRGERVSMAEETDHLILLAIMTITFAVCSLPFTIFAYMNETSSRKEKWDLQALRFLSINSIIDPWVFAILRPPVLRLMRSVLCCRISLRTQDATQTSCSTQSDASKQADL
NPY-Y2 PAM-ag: potentiators or agonists of human neuropeptide Y receptor Y2; P49146; AID 1359; activation, % at 3.6 µM; cells expressing NPY-Y2, potentiator/agonist read-out; actives 0.45% (n = 220,000); in the data active = activation above about 27%;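 also: cells stimulated with NPY near EC25 plus isoproterenol at EC100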
EP2 modulator: modulators of human EP2 prostaglandin E2 receptor | P43116 | EP2-expressing cells, cAMP HTRF FRET, PGE2 co-stimulation | induction, % at 25 µM | actives 0.83% (n = 260,000);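 active = compounds whose cAMP rise, as percent of the full-agonist control response, exceeds 60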;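 also: rat C6 glioma line stably carrying human EP2 under a CMV promoter; the protocol text gives 20 µM as final concentration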
Hits are given with their value; – = inactive; · = no result shown.

SMILES	NPY-Y1 PAM-ag	NPY Y2 blocker	NPY-Y1 antag	PGE2 EP2 inh	NPY-Y2 PAM-ag	EP2 modulator
CCOc1ccc(Oc2c(/C=N/NC(=O)COc3ccccc3OC)c(C)nn2-c2ccccc2)cc1	–	26	30	–	–	–
Cc1cc(C)c2c(=O)n(CC(=O)NC3CCCC3)sc2n1	–	·	·	118	–	–
C[C@@]12CC[C@@H]3[C@H](CCC4=CC(=O)CC[C@]43C)[C@H]1CC[C@H]2C(=O)Cn1cnc2c(=S)nc[nH]c21	·	·	·	41	·	–
COc1ccc(-[n+]2c(C)cc(/C=C3\Sc4ccccc4N3C)cc2C)cc1	–	·	–	–	–	–
COc1ccc2c(c1)C(=O)/C(=C/C=C/c1ccccc1)CC2	–	–	–	–	–	–
Cc1ccc2cc(C#N)c(SCC(=O)Nc3nc4ccccc4s3)nc2c1	·	·	·	–	·	–
CC(C)C(=O)NC(c1ccccc1)c1cc([N+](=O)[O-])c2cccnc2c1O (stereo not drawn)	–	–	–	–	–	–
O=C(Nc1ccc(Br)cc1)c1csc(-c2ccncc2)n1	–	·	–	174.3	–	–
O=C1OCCC/C1=C\c1ccc2c(c1)OCO2	–	·	·	–	–	81.9
Cc1ccc(NC(=O)CSc2nc3ccccc3c(=O)n2CCCN2CCCCC2)cc1C	–	34	38	–	–	–
CC(=O)NC(Cc1c[nH]c2ccccc12)C(=O)NCC(=O)O (stereo not drawn)	·	·	·	–	·	–
NC(=O)C(F)(F)C12OC3C4C5CC(C6C5C3C61)C42 (stereo not drawn)	–	–	–	106.1	–	–
Cc1ccc(C(=O)c2coc3c2C(=O)C(=O)c2ccccc2-3)cc1	–	–	–	–	–	–
O=C(O)c1ccc(-c2nc3scc(-c4ccccc4)c3c(=O)[nH]2)cc1	–	·	·	41	–	–
O=C(Cc1ccc(F)cc1)N1CCCC1c1nc2ccccc2[nH]1 (stereo not drawn)	·	·	·	·	·	–
O=C1c2ccccc2-c2ccc(N=[N+]([O-])c3ccc4c(c3)C(=O)c3ccccc3-4)cc21	·	·	·	51	·	–
COc1ccc(OC)c(NC(=O)CN(c2ccc(C(C)C)cc2)S(=O)(=O)c2c(C)noc2C)c1	–	–	–	–	–	–
O=C1Nc2ccccc2C(=O)C1(Cl)Cc1ccccc1 (stereo not drawn)	–	–	–	112.2	–	–
C(=N\Nc1nc2ccccc2s1)/c1ccc2c(c1)OCO2	–	–	–	–	–	–
Cn1nc(C(C)(C)C)cc1C(=O)N1CCC2(CC1)NC(=O)c1ccccc1N2	·	·	·	–	·	–
COc1cc(/C=C2/C(=O)NN(c3cccc(C)c3)C2=O)ccc1OC(=O)c1ccco1	–	–	–	41	–	–
Cc1nn(CC(=O)Nc2ccncc2)c(=O)c2cc3occc3n12	·	·	·	–	·	–
COC(=O)C1=CN(C2CC2)C=C(C(=O)OC)C1c1ccc(C(F)(F)F)cc1	–	·	20.7	–	–	–
COc1cc(NS(=O)(=O)c2ccc(C)cc2)ccc1-n1cnnn1	–	–	–	153	–	–
COc1ccc(OCC(O)Cn2c(=N)n(Cc3ccccc3)c3ccccc32)cc1 (stereo not drawn)	–	32	33	–	–	–
SMILES	NPY-Y1 PAM-ag	NPY Y2 blocker	NPY-Y1 antag	PGE2 EP2 inh	NPY-Y2 PAM-ag	EP2 modulator
Nc1nc(-c2ccc3c(c2)OCCO3)cs1	–	–	20.4	–	–	–
O=C(Nc1nn[nH]n1)c1nc(-c2ccccc2)cc(=O)[nH]1	·	·	·	55	·	–
COc1ccc(-c2nc(-c3ccc(O)cc3O)cs2)cc1OC	–	·	–	82.2	–	–
O=C(c1ccccc1)N(NC(=O)C(O)(c1ccccc1)c1ccccc1)c1cccc(F)c1	–	31.1	53.4	–	–	–
COc1ccc(C2/C(=C(/O)c3ccccc3)C(=O)C(=O)N2c2cccnc2)c(OC)c1 (stereo not drawn)	·	·	·	–	·	–
O=C(NC1CCCC1)C(c1ccccc1)N(Cc1ccc2c(c1)OCO2)C(=O)Cc1cccs1 (stereo not drawn)	–	21.2	23.0	–	–	–
CC(C)[C@H](Cn1nnc2ccccc21)NC(=O)Cn1ncc2ccccc2c1=O	·	·	·	–	·	–
C[N+](C)(C)c1cc2c(nn1)Nc1ccccc1S2	·	·	·	48.8	·	–
CCOC(=O)c1c(-c2ccccc2)oc2ccc(O)c(CN3CCCC3)c12	–	23	39	–	–	–
CCOC(=O)C1(CC2CCCCO2)CCN(Cc2nccn2-c2cccc(C)c2)CC1 (stereo not drawn)	–	·	–	–	–	–
COc1ccc(OC)c(C(=O)CSc2nnc(-c3cccs3)n2C)c1	–	–	–	–	–	–
Nc1ccc(Br)c2c1C(=O)c1ccccc1C2=O	–	–	–	–	–	–
Cc1ccc(C(=O)O)cc1NC(=O)CCc1ccccc1	–	·	–	–	–	–
Cc1cccc(-c2nnc3n2N=C(c2ccccc2)CS3)c1	–	–	–	–	–	63
O=C(CN1CCOCC1)Nc1sc2c(c1C(=O)c1cccc(F)c1)CCC2	·	·	·	–	·	68.3
Cc1ccc(SCc2[nH]nc3c2C(C(C)C)C(C#N)=C(N)O3)cc1 (stereo not drawn)	–	–	–	–	–	–
C1CCN(c2nc(N3CCCCC3)nc(N3CCNCC3)n2)CC1	103	–	–	–	96	–
COc1ccc(NS(=O)(=O)c2ccc(N3CCOCC3)c(NC(=O)c3ccccc3Cl)c2)cc1	–	–	–	–	–	–
O=S(=O)(NC1=NCCCCC1)c1ccc(Cl)cc1	–	·	–	–	–	–
CCOC(=O)CSC1=NC(=O)/C(=C\c2ccc(OC(C)=O)cc2)S1	–	–	–	53.4	–	–
Cc1ccc2cc(CN(Cc3nnnn3CC3CCCO3)C3CCCCC3)c(=O)[nH]c2c1C (stereo not drawn)	·	·	·	–	·	–
COc1cc(OC)cc(C(=O)Nc2ccc(-c3nc4ccccc4o3)cc2)c1	–	–	–	51.7	–	–
CCOc1cc(/C=N/NC(=O)Cn2nc([N+](=O)[O-])cc2C)cc(Br)c1OCc1ccccc1F	–	–	–	–	–	–
COc1ccccc1NC(=O)c1ccccc1-c1nc(-c2ccccc2OC)no1	–	–	–	–	–	–
CCn1c(=O)c(C(=O)NCCc2ccccc2)c(O)c2ccccc21	–	–	–	–	–	61
SMILES	NPY-Y1 PAM-ag	NPY Y2 blocker	NPY-Y1 antag	PGE2 EP2 inh	NPY-Y2 PAM-ag	EP2 modulator
CCOC(=O)c1ccc(NC(=O)CSc2nc3ccc(N)cc3s2)cc1	·	·	·	–	·	–
CSc1ncc(C(=O)NC(c2ccccc2)c2cccnc2)cn1 (stereo not drawn)	·	·	·	–	·	–
CCC(=O)NCCc1nc2ccccc2n1Cc1ccc(Cl)cc1	·	·	·	–	·	–
CC(NS(=O)(=O)c1ccccc1)C(=O)NCc1ccc2c(c1)OCO2 (stereo not drawn)	·	·	·	–	·	–
COc1ccccc1NC(=O)C1=C(C)NC2=C(C(=O)CC(C)(C)C2)C1c1ccc(Cl)cc1Cl (stereo not drawn)	·	·	·	–	·	–
CCOC(=O)CSc1nc2ccccc2c(=O)n1CC1CCCC1	–	–	–	–	–	61.6
